Experiment: Toxicity liver stage against HepG2, at 10uM
Assay type: cell-based
Set-up: test concentration 10 uM, cell line HepG2-A16-CD81EGFP
Conditions: human, HepG2-A16-CD81EGFP cells; read-out: INHIBITION
Outline: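 Uninfected HepG2-A16-CD81EGFP cells, 3 × 10^3 per well, 1536-well, plated on prespotted compound at 10 μM final, parasite-free screening media added to match infected plates; puromycin 10 μM positive, DMSO 0.5% negative; run in parallel with 48 h PbLuc assay at 37 °C, 5% CO2; viability by CellTiter-Glo luminescence, normalized to controls.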

Structure (SMILES) | cytotoxicity at 10 µM [%]
CC(=O)N1CCCN(C(=O)C(C)n2cncn2)CC1 (centres undefined) | -0.227
CC1CCN(C[C@H]2CN3CC[C@H]2C[C@@H]3CNC(=O)Nc2ccsc2)CC1 | 2.95
CCCc1nnc2sc(CC3CN(Cc4ccccc4)CCO3)nn12 (centres undefined) | 5.3
Cc1ccc(C2CCCCCN2Cc2cn(C)nc2C)s1 (centres undefined) | -6.47
CC(C#N)CN(C)Cc1nc2c(cnn2C)c(=O)[nH]1 (centres undefined) | -6.45
Cc1ccc(-c2noc(C(C)(C)NS(C)(=O)=O)n2)cc1F | 2.77
CC(=O)c1cc(CN2CCCC23CCN(c2ccccn2)CC3)cs1 | -7.69
CCCN(CC(=O)NC)C(=O)c1ccc(-c2ccsc2)nc1C | -14.3
O=C(NC1CC(=O)N(C2CC2)C1)c1cccs1 (centres undefined) | 17.5
Cc1cc(N2CCOC(CN)C2)nc(-c2ccccc2)n1 (centres undefined) | -3.26
COc1ncccc1CN1CC[C@H]2O[C@@H](c3nnc(C)o3)CC[C@H]21 | 9.6
CS(=O)(=O)NC1CC2(CCN(CCF)CC2)Oc2ccccc21 (centres undefined) | -2.68
O=C(NCCC1CCN(CC(F)(F)F)CC1)C1CCCO1 (centres undefined) | 5.48
Cc1cccc(OCCN2CCC(c3ccnn3CCO)CC2)c1 | -4.87
O=C(Cn1ccc(=O)cc1)NCc1ccc2sccc2c1 | 0.592
CC(C)N1[C@H](Cn2cncn2)C[C@@H]2CN(Cc3ccsc3)CC[C@@H]21 | -117
O=C(NC[C@H]1OC[C@@H](NC2CCC(F)(F)CC2)[C@@H]1O)c1cccs1 | -7.34
CC(C)(C)c1n[nH]cc1CN1CCc2nc3ccsc3c(=O)n2CC1 | 6.12
Cc1cc(CN2CCC(CNC(=O)c3ccc(C#N)cc3)C2)[nH]n1 (centres undefined) | -138
COCCN1CCC2(C1)c1ccccc1S(=O)(=O)N2C (centres undefined) | 11.4
CN(C)CCN1CCO[C@H]2CN(Cc3cnn(C)c3)C[C@H]21 | 1.82
Cn1nc(C(=O)N2CCCCCC2)cc1NC(=O)c1ccccc1 | -0.942

Structure (SMILES) | cytotoxicity at 10 µM [%]
Cc1nc(-c2ccc(S(=O)(=O)N3CCCCC3)cc2)co1 | -2.5
Cc1cccnc1CCNCC1(O)CCCN(CC2CCCCC2)C1=O (centres undefined) | -203
Cc1cc(C)c2nc(CN[C@H]3CCCNC3)cc(O)c2c1 | 4.09
Cc1cc(CN2C[C@H](N3CCOCC3)[C@@H]3OCCC[C@@H]32)oc1C | -139
COc1ccc(F)c(-c2cc(C)nc(N)n2)c1 | 5.47
Cc1occc1C(=O)N1CCCn2cnc(CN3CCCC3=O)c2C1 | 4.24
Cc1ocnc1C(=O)N[C@H]1CN(CC2CCC2)C[C@@H]1C(C)C | -2.94
CN1CCC2(Cc3ccccc3CN(C(=O)Cc3cccc(Cl)c3)C2)C1 (centres undefined) | 6.91
NCC1(c2cccc(Br)c2)CCOCC1 | -8.45
CCn1ccnc1CN1CCN(CC(O)c2ccc(OC)cc2)CC1 (centres undefined) | -15.1
Cc1cnn(C2CN(Cc3nc(C(C)(C)C)no3)C2)c1 | -7.28
CCOCCN1CCN(CCCc2nnnn2-c2ccccc2)CC1 | 6.45
O[C@@H]1CN(c2cnc3ccccc3n2)CC[C@H]1c1ccc2c(c1)OCO2 | 22.4
Cc1cn2nc(N3CCCC3Cn3nc(C)nc3C)sc2n1 (centres undefined) | -14.6
COCc1cccc(CNC(=O)CN2CCCC2c2noc(C)n2)c1 (centres undefined) | 0.762
CCC[C@H]1CN(C(=O)c2ccc3[nH]c(CO)nc3c2)C[C@@H]1N | 3.96
CCOc1ccc(C(=O)N2CCN(c3nccn3C)CC2)cc1 | 5.89
CC(C)C(=O)N1CCN(C(=O)c2cc(C(C)C)on2)[C@H]2CS(=O)(=O)C[C@H]21 | -19
COCCN1CCO[C@@H]2CN(S(=O)(=O)c3cccnc3)C[C@@H]2C1 | 16.3
Cc1nsc(NCCNS(=O)(=O)c2cccc(Cl)c2)n1 | 5.62
CC(C)CCn1ccc(NC(=O)N2CCCC2CN2CCOCC2)n1 (centres undefined) | -2.16
Cc1cc2[nH]c(O)nc2cc1NCc1ccccc1 | 16

Source: ChEMBL document CHEMBL4513216, “Probing the Open Global Health Chemical Diversity Library for Multistage-Active Starting Points for Next-Generation Antimalarials” (ACS Infect Dis, 2020)
